# EBI2 antag – blocks human EBI2 receptor beta-arrestin signaling; P32249; EBI2 beta-arrestin recruitment, luminescence, 7a,25-OHC stimulated; inhibition, % at 5 µM; 360,000 tested, 0.81% active; AID 651636; in the data active = inhibition above about 38%;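 note: enzyme fragment complementation signal reports receptor beta-arrestin coupling in cells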
# CXCR6 block – blocks human CXCR6 beta-arrestin recruitment; 360,000 tested, 0.36% active; CHO-K1 PathHunter CXCR6 beta-arrestin, luminescence; inhibition, % at 20 µM; O00574; AID 602244; in the data active = inhibition above about 34%, passing the limit was not always enough;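 note: antagonist mode with CXCL16 agonist at 10 nM final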
# APJ antag – APJ receptor antagonism; inhibition, % at 20 µM; AID 2521; CHO-K1 APJ beta-arrestin complementation, luminescence; P35414; 330,000 tested, 0.32% active;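 active = inhibition above about 40% at 20 µM, limit read from the data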;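 note: cells challenged with 10 nM apelin-13 agonist together with compound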
# Target sequence (P35414 whole entry, looked up): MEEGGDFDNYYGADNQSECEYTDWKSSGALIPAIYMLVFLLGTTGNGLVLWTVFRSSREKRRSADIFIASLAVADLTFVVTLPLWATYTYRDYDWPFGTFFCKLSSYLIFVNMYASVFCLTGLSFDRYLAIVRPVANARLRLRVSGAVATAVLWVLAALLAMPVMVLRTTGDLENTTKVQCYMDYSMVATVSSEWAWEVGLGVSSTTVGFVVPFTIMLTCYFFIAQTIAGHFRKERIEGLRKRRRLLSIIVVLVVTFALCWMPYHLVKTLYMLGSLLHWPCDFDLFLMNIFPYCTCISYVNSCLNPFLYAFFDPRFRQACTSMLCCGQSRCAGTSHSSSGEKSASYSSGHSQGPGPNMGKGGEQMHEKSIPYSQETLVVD
# APJ ag – agonists of human APJ apelin receptor; AID 2520; CHO-K1 APJ PathHunter beta-arrestin, luminescence; 0% DMSO wells, 100% apelin; activation, % at 20 µM; 330,000 tested, 0.11% active; P35414;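 active = activation more than six SD over the plate average, tested at 20 µM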
#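 Test system: CHO-K1 APJ beta-arrestin complementation cell line. Amount: cell density 1000 per well. Controls: DMSO negative, 10 nM Apelin-13 positive. Signal: luminescent beta-gal fragment complementation, chemiluminescent substrate. Read-out basis: agonist-driven arrestin binding to APJ. Timing: compound stimulation 90 min at 25 °C, detection 60 min.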
# CCR6 antagonist – CCR6 (human) receptor antagonism; 340,000 tested, 0.49% active; inhibition, % at 20 µM; CHO-K1 CCR6 PathHunter beta-arrestin, luminescence, CCL20-stimulated; P51684;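 active = compounds whose inhibition of the agonist-driven luminescence signal at 20 µM reaches about 50%, limit read from the data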;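 note: cells stimulated with CCL20 at 14 nM final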
# APJ ag conf – APJ receptor agonism confirmation; 310 tested, 10% active; CHO-K1 APJ PathHunter beta-arrestin, luminescence; activation, % at 20 µM; AID 2764; shares compounds with APJ ag;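 active = activation above 40%, taking the highest of four retests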
# CXCR6 antag conf – confirmation of human CXCR6 receptor antagonists; shares compounds with CXCR6 block; CHO-K1 CXCR6 PathHunter beta-arrestin, luminescence; inhibition, % at 20 µM; 700 tested, 65% active;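 active = mean inhibition over four retests above 40%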;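 note: receptor stimulated with 10 nM CXCL16 agonist; beta-galactosidase fragment complementation upon beta-arrestin recruitment to receptor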
# A number is an active result; – = inactive; · = no result given. A selection: hits, their analogues and other compounds. The true share with any hit is near 1.5%.
SMILES,EBI2 antag,CXCR6 block,APJ antag,APJ ag,CCR6 antagonist,APJ ag conf,others
COc1ccccc1OCC(=O)NC1CCCc2ccccc21 (stereo unspecified),–,–,–,–,–,·,
O=C(CN1CCCCC1)Nc1ccccc1Oc1ccccc1,–,–,–,–,–,·,
C=CCSc1nc(O)c(CC)c(=O)n1C(C)CC (stereo unspecified),–,–,–,76,–,49,
O=C(C1CCC(CNS(=O)(=O)c2cccs2)CC1)N1CCN(c2ccc(Cl)cc2)CC1 (stereo unspecified),–,–,–,26,–,–,
Cc1ccccc1OCCC(=O)N1CCN(S(=O)(=O)c2ccc(F)cc2)CC1,–,–,–,–,–,·,
CCCCc1ccc(NC(=O)COc2ccc(C(=O)Nc3ccccc3OCC)cc2)cc1,–,–,–,36,–,–,
N/C(=N\OC(=O)c1ccc2ccccc2c1)c1ccccc1Cl,–,–,–,43,–,–,
CC1=NOC(=O)/C1=C\c1ccc(-c2cc(Cl)ccc2Cl)o1,–,57,–,66,74,–,
COc1ccc(C2=C(CC(=O)O)C(=O)CC2)cc1,–,–,–,–,–,·,
Cc1ccccc1C(=O)N1CCC(C(=O)N2CCN(c3ncccn3)CC2)CC1,–,–,–,–,–,·,
N/C(=N\OC(=O)c1ccc2ccccc2c1)c1ccncc1,–,–,–,–,–,·,
COC(=O)[C@]1(Cc2ccccc2)N[C@H](CN(C)C(=O)Nc2ccc(OC)cc2)[C@@H]2C(=O)N(Cc3ccccc3)C(=O)[C@@H]21,–,–,–,12,–,–,
CCCCC1=CC2=CC(=O)C(C)(OC(=O)CC)C(=O)C2=CN1C1CCCCC1 (stereo unspecified),–,–,–,125,–,54,
COc1ccc(C(=O)N2CCCC2)cc1,–,–,–,–,–,·,
N/C(=N\OC(=O)c1cccc(F)c1)c1cccc([N+](=O)[O-])c1,–,–,–,15,–,–,
CC1=NOC(=O)/C1=C/c1ccc(-c2ccc(Cl)cc2)o1,–,64,–,20,·,–,
COc1ccc(NC(=O)CN2C(=O)NC(C)(C3CC3)C2=O)cc1S(=O)(=O)N1CCOCC1 (stereo unspecified),–,–,–,–,–,·,
N#Cc1ccccc1OCC(=O)Nc1c(C(=O)C2CC2)oc2ccccc12,–,–,–,40,–,–,
COC(=O)Cc1ccc(NC(=O)c2ccc3c(c2)C(=O)N(CC2CCCO2)C3=O)cc1 (stereo unspecified),–,–,–,–,–,·,
Cc1ccccc1C(=O)O/N=C/c1c(N2CCOCC2)n(C)c2ccccc12,–,–,–,15,–,–,
Cc1ccc(/C(CSc2nccn2-c2ncc(C(F)(F)F)cc2Cl)=N\O)cc1,–,–,–,–,–,·,
Cc1c(Cl)sn(-c2ccc(Cl)cc2)c1=O,70,74,–,26,92,–,CXCR6 antag conf=94
COCCCNC(=O)c1ccc2sc(C3=C[C@@H](O)[C@@H](O)[C@@H](CO)O3)nc2c1,–,–,·,·,·,·,
CCCCCSc1nncc(=O)[nH]1,–,–,–,–,–,·,
COc1ccccc1OCC(O)Cn1nc(C)cc1C (stereo unspecified),–,–,–,–,–,·,
SMILES,EBI2 antag,CXCR6 block,APJ antag,APJ ag,CCR6 antagonist,APJ ag conf,others
CC(CC(=O)N1CCN(c2cccc(Cl)c2)CC1)S(=O)(=O)c1ccc2c(c1)NC(=O)CO2 (stereo unspecified),–,–,–,33,–,–,
CCC(=O)N(c1nnc(SCC(=O)Nc2ccccc2Cl)s1)C1CC1,–,–,–,–,–,·,
O=C1C=C(c2ccc3c(c2)OCO3)C[C@@H](c2ccc(F)cc2)C1,–,–,–,–,–,·,
Cc1ccc(Oc2nnc(-c3ccccc3)cc2C#N)cc1,–,–,–,22,–,–,
C[C@H]1CN([C@@H](C)CO)C(=O)Cc2cc(NS(=O)(=O)c3cccs3)ccc2O[C@H]1CN(C)S(=O)(=O)c1cn(C)cn1,–,–,–,–,–,·,
COc1cc(CNc2ccc3[nH]c(=O)[nH]c3c2)cc(Br)c1OCc1ccc(F)cc1,–,–,–,–,–,·,
Cc1c2ccccc2c(C)c2c1ccc1ccccc12,–,–,–,41,–,–,
O=C(O)[C@H](Cc1ccccc1)NC(=O)N1CCN(c2ccccc2)CC1,–,–,–,–,–,·,
N/C(=N/OC(=O)c1cccc([N+](=O)[O-])c1)c1cccc([N+](=O)[O-])c1,–,–,–,26,–,–,
Cc1cc([N+](=O)[O-])c2ccccc2c1NS(=O)(=O)c1ccccc1,–,–,·,·,–,·,
O=C(NN=Cc1ccccc1C(=O)O)c1cccc(S(=O)(=O)Nc2cccc(C(F)(F)F)c2)c1,–,–,–,–,–,·,
c1ccc(CNc2nc(NCc3ccccc3)c3ccccc3n2)cc1,–,–,–,28,–,–,
COC(=O)CCCC1=CC2=CC(=O)C(C)(OC(=O)c3cccs3)C(=O)C2=CN1C1CCCCC1 (stereo unspecified),–,–,–,92,–,–,
O=C(c1ccc([N+](=O)[O-])o1)N1CCN(c2nc3c(Cl)cccc3s2)CC1,–,–,–,32,–,–,
Cc1cc(C)n2nc3nc(N4CCCCC4)nc(-c4ccco4)c3c2n1,–,–,–,73,–,41,
Nc1ccn(C2OC(CO)C(O)C2F)c(=O)n1 (stereo unspecified),–,–,·,·,·,·,
CC1=C(C)/C(=N\OS(=O)(=O)c2ccccc2)C=CC1=O,–,51,–,41,87,–,
COc1cccc(NC(=O)Nc2nc(-c3ccc(OC)c(OC)c3)cs2)c1,–,–,–,19,–,–,
O=C(Nc1cc(S(=O)(=O)N2CCOCC2)ccc1Cl)C1CCC1,–,–,–,–,–,·,
O=C(NCc1cccs1)c1ccc(Cl)c(S(=O)(=O)N2CCCC2)c1,–,–,–,–,–,·,
N/C(Cc1ccc(Cl)c(Cl)c1)=N\OC(=O)c1ccc(Br)o1,–,–,–,21,–,–,
COc1ccc(C(C)(O)c2nc(-c3ccc(Cl)cc3)cs2)cc1 (stereo unspecified),–,–,·,·,·,·,
O=S(=O)(c1ccc(Cl)cc1)N1CCCC(c2nc(-c3ccc(F)cc3)no2)C1 (stereo unspecified),–,–,–,–,–,·,
CC(C)C[C@@H](CO)N(Cc1ccccc1)S(=O)(=O)N(Cc1ccccc1)[C@H](CO)CC(C)C,–,–,–,11,–,–,
